{
  "source": "ChEMBL document CHEMBL3853331",
  "about": "“Preparation, Antiepileptic Activity, and Cardiovascular Safety of Dihydropyrazoles as Brain-Penetrant T-Type Calcium Channel Blockers” (J Med Chem, 2016)",
  "key": {"[1]": {"experiment": "Half life in Wistar rat plasma at 0.2 mg/kg, iv administered 2 hrs after aminobenzotriazol-treatment", "type": "ADME, organism-based", "summary_of_the_method": "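Male Wistar rats dosed iv at 0.2 mg/kg or po at 2 mg/kg. In the inhibited arm, the broad CYP inhibitor aminobenzotriazol was given orally 2 h before dosing. Clearance, Vss and half-life derived from plasma concentrations after the iv dose; Cmax and Tmax from the po dose.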"}, "[2]": {"experiment": "Fraction unbound in human plasma", "type": "ADME, cell-free"}, "[3]": {"experiment": "Fraction unbound in rat plasma", "type": "ADME, cell-free"}, "Rattus norvegicus [4]": {"tested_on": "Rattus norvegicus", "experiment": "Cardiovascular toxicity in spontaneously hypertensive rat assessed as decrease in mean […] pressure at 100 mg/kg, po by telemetry method", "type": "organism-based", "conditions": "in vivo", "summary_of_the_method": "(§1)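 Conscious, freely moving male spontaneously hypertensive rats with telemetry recording MAP, HR and ECG. Single oral dose (5 ml/kg) given as a suspension in 0.5% w/v methylcellulose in water, in the morning during the sleep phase. Vehicle controls run in parallel, n = 8 per group.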"}, "[5]": {"biological_target": "Voltage-dependent T-type calcium channel subunit alpha-1H (Homo sapiens, UniProt O95180)", "experiment": "Inhibition of recombinant T-type calcium channel Cav3.2 (unknown origin) expressed in HEK293 cells assessed as inhibition of CaCl2-induced calcium influx preincubated for 3 mins prior CaCl2 addition by Fluo-4-AM dye-based FLIPR assay", "type": "cell-based", "summary_of_the_method": "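HEK293 cells stably expressing Cav3.2, plated overnight at 37°C, loaded 1 h at 37°C with 3 µM Fluo-4-AM in HBSS/Hepes pH 7.4, then washed. Compound in TEAC buffer (100 mM tetraethylammonium chloride, pH 7.2), 3-fold series from 10 µM to 0.05 nM, 3 min before CaCl2 to a final 10 mM. IC50 fitted sigmoidally to the fluorescence AUC against vehicle signal; mean of at least two independent experiments.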"}, "Rattus norvegicus [6]": {"tested_on": "Rattus norvegicus", "experiment": "Cardiovascular toxicity in spontaneously hypertensive rat assessed as reduction in heart rate at 100 mg/kg, po within 6 hrs post dose", "type": "organism-based", "conditions": "in vivo", "summary_of_the_method": "as §1"}, "[7]": {"experiment": "Tmax in Wistar rat plasma at 2 mg/kg, po", "type": "ADME, organism-based"}, "[8]": {"experiment": "Tmax in Wistar rat plasma at 2 mg/kg, po administered 2 hrs after aminobenzotriazol-treatment", "type": "ADME, organism-based", "summary_of_the_method": "(§2)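 Rats dosed orally with the CYP inhibitor aminobenzotriazol 2 h before the iv dose of 0.2 mg/kg. Oral dose was 2 mg/kg.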"}, "Rattus norvegicus [9]": {"tested_on": "Rattus norvegicus", "experiment": "Cardiovascular toxicity in spontaneously hypertensive rat assessed as reduction in heart rate at 100 mg/kg, po", "type": "organism-based", "conditions": "in vivo", "summary_of_the_method": "as §1"}, "Rattus norvegicus [10]": {"tested_on": "Rattus norvegicus", "experiment": "Anticonvulsant activity in WAG/Rij rat model of generalized nonconvulsive absence-like epilepsy assessed as decrease in total duration of spontaneous seizures at 100 mg/kg, po administered as single dose at beginning of nocturnal active phase measured over 12 hrs by radiotelometry relative to vehicle control"}, "[11]": {"experiment": "Intrinsic clearance in rat hepatocytes", "type": "ADME, cell-based, Hepatocyte"}, "[12]": {"experiment": "Aqueous solubility of the compound at pH 7 by UV-HPLC method", "type": "physicochemical", "summary_of_the_method": "(§3)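 Compound dispensed from a 10 mM DMSO stock and the solvent evaporated. Residue stirred 24 h at room temperature in buffer: citrate (55 mM) pH 4.0 or phosphate (67 mM) pH 7.0. Mixture filtered by centrifugation. Filtrate concentration measured by HPLC-UV against calibration solutions.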"}, "[13]": {"experiment": "Volume of distribution at steady state in Wistar rat plasma at 0.2 mg/kg, iv administered 2 hrs after aminobenzotriazol-treatment", "type": "ADME, organism-based", "conditions": "read-out: Vdss", "summary_of_the_method": "as §2"}, "[14]": {"biological_target": "Voltage-dependent T-type calcium channel subunit alpha-1I (Homo sapiens, UniProt Q9P0X4)", "sequence (Q9P0X4 whole entry)": "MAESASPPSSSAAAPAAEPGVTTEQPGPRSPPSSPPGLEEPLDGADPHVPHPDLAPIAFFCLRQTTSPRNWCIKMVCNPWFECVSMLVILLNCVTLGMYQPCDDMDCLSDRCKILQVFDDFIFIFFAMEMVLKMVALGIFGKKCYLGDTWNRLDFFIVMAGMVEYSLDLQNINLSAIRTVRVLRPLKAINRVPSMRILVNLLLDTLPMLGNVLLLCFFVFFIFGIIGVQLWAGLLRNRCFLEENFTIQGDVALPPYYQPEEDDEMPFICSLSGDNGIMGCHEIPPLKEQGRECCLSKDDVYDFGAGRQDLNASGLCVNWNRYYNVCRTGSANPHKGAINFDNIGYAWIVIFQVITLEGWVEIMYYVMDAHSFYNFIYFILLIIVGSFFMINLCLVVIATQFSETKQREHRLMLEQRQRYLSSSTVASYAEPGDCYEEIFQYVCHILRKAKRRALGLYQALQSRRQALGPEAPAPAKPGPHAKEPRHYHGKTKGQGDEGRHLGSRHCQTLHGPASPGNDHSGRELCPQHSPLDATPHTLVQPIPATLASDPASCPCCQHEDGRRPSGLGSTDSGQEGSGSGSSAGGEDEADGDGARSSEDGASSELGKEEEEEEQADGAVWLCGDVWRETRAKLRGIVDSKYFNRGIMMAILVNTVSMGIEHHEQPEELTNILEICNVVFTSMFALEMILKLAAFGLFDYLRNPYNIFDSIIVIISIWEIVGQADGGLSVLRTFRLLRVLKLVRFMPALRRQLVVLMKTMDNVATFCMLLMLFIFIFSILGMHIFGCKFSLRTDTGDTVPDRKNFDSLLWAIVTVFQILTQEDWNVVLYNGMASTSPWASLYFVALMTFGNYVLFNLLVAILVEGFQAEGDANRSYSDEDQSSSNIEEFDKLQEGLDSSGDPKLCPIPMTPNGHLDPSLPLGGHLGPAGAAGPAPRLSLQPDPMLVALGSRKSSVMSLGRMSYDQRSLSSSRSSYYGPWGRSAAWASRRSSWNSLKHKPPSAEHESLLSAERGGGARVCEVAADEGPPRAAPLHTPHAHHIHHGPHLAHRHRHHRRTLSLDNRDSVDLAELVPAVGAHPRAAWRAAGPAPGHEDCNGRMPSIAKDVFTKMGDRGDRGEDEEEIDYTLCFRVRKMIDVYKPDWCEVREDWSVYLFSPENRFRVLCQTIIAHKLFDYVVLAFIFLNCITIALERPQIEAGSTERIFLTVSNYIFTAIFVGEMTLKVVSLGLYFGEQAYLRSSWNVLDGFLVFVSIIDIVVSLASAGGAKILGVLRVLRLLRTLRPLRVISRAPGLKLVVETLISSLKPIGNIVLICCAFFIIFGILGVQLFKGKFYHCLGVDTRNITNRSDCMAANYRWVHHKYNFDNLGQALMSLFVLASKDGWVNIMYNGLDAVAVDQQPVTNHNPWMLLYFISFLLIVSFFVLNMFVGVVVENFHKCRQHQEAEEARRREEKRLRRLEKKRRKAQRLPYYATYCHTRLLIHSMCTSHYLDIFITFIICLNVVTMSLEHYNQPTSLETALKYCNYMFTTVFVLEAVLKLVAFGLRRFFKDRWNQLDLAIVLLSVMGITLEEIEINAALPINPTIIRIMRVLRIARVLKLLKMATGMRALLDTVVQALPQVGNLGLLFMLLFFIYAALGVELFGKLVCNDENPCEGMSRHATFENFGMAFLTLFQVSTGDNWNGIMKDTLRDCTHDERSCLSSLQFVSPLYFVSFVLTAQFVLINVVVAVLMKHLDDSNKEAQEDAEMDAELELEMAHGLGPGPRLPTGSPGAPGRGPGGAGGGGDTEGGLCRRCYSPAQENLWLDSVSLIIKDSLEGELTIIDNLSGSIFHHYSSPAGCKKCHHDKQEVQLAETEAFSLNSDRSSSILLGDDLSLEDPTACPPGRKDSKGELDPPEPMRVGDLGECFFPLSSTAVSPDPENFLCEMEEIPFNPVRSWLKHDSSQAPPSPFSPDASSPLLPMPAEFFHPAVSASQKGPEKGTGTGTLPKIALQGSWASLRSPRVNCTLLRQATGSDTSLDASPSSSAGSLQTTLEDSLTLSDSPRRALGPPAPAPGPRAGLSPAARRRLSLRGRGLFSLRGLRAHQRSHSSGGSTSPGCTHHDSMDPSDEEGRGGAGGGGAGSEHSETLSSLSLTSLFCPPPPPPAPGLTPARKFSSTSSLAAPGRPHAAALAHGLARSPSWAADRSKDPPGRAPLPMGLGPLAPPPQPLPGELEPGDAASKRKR", "experiment": "Inhibition of T-type calcium channel Cav3.3 (unknown origin) expressed in HEK293 cells assessed as calcium influx by Fluo-4-AM dye-based FLIPR assay", "type": "cell-based", "summary_of_the_method": "(§4)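 HEK293 cells stably expressing the channel, seeded overnight and loaded 1 h at 37°C with 3 µM Fluo-4-AM. Compounds given as a 3-fold dilution series from 10 µM to 0.05 nM and incubated 3 min. For T-type channels, dilutions in TEAC buffer and stimulation with 10 mM final CaCl2. For Cav1.2, dilutions in assay buffer and stimulation with 20 mM final KCl. IC50 from area under the fluorescence trace against vehicle; mean of at least two experiments.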"}, "[15]": {"biological_target": "Voltage-dependent T-type calcium channel subunit alpha-1G (Homo sapiens, UniProt O43497)", "sequence (O43497 whole entry)": "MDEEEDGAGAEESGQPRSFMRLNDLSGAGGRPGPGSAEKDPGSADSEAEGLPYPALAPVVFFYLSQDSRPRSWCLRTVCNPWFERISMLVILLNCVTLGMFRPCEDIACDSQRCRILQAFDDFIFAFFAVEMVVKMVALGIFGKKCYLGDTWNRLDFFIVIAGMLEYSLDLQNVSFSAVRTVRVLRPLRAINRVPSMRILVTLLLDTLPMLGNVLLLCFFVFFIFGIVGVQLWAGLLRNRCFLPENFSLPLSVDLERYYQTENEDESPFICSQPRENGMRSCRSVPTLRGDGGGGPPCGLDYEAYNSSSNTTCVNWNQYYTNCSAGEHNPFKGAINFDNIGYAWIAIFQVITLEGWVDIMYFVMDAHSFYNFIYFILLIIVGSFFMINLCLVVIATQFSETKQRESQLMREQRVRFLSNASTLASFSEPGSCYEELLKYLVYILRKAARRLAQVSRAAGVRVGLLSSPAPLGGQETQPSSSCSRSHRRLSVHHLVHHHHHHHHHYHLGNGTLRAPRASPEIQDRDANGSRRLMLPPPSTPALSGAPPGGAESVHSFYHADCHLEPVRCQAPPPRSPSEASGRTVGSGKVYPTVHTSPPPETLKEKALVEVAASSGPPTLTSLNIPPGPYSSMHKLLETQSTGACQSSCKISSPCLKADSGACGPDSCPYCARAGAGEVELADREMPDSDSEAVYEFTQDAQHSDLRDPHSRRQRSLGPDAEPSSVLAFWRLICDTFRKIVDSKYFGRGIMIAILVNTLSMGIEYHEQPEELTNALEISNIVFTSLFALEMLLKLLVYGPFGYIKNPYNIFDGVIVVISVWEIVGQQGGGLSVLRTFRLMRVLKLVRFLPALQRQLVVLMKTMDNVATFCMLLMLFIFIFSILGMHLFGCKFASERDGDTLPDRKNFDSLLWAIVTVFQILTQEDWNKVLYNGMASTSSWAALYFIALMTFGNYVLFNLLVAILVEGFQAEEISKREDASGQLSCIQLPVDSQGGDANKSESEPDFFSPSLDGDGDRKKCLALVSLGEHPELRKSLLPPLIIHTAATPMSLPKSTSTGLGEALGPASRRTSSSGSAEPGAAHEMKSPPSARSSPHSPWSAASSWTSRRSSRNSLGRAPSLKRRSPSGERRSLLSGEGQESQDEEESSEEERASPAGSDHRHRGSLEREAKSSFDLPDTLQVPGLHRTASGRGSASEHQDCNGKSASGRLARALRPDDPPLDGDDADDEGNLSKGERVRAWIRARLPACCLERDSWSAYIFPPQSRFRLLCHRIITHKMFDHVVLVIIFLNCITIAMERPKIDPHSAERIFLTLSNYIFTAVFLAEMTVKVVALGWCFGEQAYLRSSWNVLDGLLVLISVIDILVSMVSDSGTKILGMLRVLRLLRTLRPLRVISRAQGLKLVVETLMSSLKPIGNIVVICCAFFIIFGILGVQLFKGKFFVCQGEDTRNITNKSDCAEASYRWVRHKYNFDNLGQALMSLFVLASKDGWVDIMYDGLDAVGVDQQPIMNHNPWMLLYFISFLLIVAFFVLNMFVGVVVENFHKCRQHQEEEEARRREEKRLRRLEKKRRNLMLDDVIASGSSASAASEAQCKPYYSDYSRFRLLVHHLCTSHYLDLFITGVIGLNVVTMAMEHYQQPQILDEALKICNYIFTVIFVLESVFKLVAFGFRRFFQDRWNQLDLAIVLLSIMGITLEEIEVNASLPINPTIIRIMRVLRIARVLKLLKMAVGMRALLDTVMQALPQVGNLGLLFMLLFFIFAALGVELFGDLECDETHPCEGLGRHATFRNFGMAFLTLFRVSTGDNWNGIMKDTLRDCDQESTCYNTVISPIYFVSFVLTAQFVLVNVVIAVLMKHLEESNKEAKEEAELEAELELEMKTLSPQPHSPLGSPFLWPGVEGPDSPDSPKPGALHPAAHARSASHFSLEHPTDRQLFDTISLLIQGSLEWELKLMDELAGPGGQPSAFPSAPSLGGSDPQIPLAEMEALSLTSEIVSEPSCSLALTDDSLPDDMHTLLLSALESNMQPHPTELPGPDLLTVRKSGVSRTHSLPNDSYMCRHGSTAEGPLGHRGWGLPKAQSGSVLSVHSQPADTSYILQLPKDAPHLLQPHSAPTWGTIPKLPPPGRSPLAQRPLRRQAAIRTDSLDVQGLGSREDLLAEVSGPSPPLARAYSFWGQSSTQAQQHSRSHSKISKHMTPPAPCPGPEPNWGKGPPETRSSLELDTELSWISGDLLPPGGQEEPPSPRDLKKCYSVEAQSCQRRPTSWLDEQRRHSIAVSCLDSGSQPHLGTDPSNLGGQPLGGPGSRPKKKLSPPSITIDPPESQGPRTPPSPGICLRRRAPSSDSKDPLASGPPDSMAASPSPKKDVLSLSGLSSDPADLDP", "experiment": "Inhibition of T-type calcium channel Cav3.1 (unknown origin) expressed in HEK293 cells assessed as calcium influx by Fluo-4-AM dye-based FLIPR assay", "type": "cell-based", "summary_of_the_method": "as §4"}, "Rattus norvegicus [16]": {"organism": "Rattus norvegicus", "experiment": "Inhibition of Wistar rat brain potassium channel at 10 uM assessed as reduction in fast potassium current at -80 mV holding potential measured after 180 secs", "summary_of_the_method": "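Cortical neurons from E18 Wistar rat embryos, cultured 9-15 days, recorded by manual patch clamp from a holding potential of -80 mV. K+ currents: one 50-ms step to 0 mV, fast as peak outward and slow as end-of-pulse current. Na+ currents: train of fifteen 10-ms steps to 0 mV, peak inward current read at the first and last pulses. Effects read at least 180 s after application.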"}, "MDR1 [17]": {"tested_on": "MDR1", "experiment": "Apparent permeability across apical to basolateral side in MDCK cells expressing MDR1 (unknown origin) at 1 uM", "type": "ADME, cell-based, Canis lupus familiaris", "conditions": "dog", "summary_of_the_method": "(§5)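 MDR1-transfected MDCK cell monolayers. Compound tested at 1 µM. Apparent permeability measured in both directions, apical to basolateral and basolateral to apical. Efflux ratio taken from the two directional permeabilities.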"}, "[18]": {"experiment": "Drug uptake in Wistar rat brain at 100 mg/kg, po measured after 1 hr", "type": "ADME, organism-based", "conditions": "read-out: Drug uptake", "summary_of_the_method": "(§6)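 Male Wistar rats given oral doses of 10, 30 or 100 mg/kg. Plasma, brain and CSF collected at 1 h, and at 3 h for the 10 mg/kg dose; compound concentrations measured in each.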"}, "Cytochrome P450 3A4 [19]": {"biological_target": "T1, Cytochrome P450 3A4 (Homo sapiens, UniProt P08684)", "T1 sequence (P08684 whole entry)": "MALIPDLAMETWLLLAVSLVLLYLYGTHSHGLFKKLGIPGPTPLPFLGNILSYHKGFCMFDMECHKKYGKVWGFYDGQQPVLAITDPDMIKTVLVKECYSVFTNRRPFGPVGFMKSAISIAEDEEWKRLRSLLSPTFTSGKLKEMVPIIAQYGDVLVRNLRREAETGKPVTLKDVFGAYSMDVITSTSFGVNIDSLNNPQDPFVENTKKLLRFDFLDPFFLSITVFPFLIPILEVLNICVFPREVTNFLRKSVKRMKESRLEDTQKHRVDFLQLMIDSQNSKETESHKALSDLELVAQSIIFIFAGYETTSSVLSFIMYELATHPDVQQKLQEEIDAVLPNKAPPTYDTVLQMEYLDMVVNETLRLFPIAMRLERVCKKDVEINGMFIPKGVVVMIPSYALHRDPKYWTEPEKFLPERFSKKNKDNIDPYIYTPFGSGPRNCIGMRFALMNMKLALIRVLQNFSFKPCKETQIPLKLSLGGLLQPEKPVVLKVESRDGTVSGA", "experiment": "Inhibition of CYP3A4 (unknown origin) using testosterone as substrate", "type": "ADME"}, "Rattus norvegicus [20]": {"tested_on": "Rattus norvegicus", "experiment": "Cardiovascular toxicity in spontaneously hypertensive rat assessed as increase in PR interval of ECG at 100 mg/kg, po", "type": "organism-based", "conditions": "in vivo", "summary_of_the_method": "as §1"}, "Cytochrome P450 3A4 [21]": {"biological_target": "T1, Cytochrome P450 3A4", "experiment": "Inhibition of CYP3A4 (unknown origin) using midazolam as substrate", "type": "ADME"}, "[22]": {"experiment": "Drug uptake in Wistar rat brain at 10 mg/kg, po measured after 3 hrs", "type": "ADME, organism-based", "conditions": "read-out: Drug uptake", "summary_of_the_method": "as §6"}, "MDR1 [23]": {"tested_on": "MDR1", "experiment": "Efflux ratio of permeability in MDCK cells expressing MDR1 (unknown origin)", "type": "ADME, cell-based, Canis lupus familiaris", "conditions": "dog", "summary_of_the_method": "as §5"}, "Rattus norvegicus [24]": {"tested_on": "Rattus norvegicus", "experiment": "Anticonvulsant activity in WAG/Rij rat model of generalized nonconvulsive absence-like epilepsy assessed as decrease in number of spontaneous seizures at 100 mg/kg, po administered as single dose at beginning of nocturnal active phase measured over 12 hrs by radiotelometry relative to vehicle control"}, "Rattus norvegicus [25]": {"tested_on": "Rattus norvegicus", "experiment": "Anticonvulsant activity in WAG/Rij rat model of generalized nonconvulsive absence-like epilepsy assessed as decrease in spontaneous seizures at 100 mg/kg, po administered as single dose at beginning of nocturnal active phase measured over 4 hrs by radiotelometry relative to vehicle control"}, "[26]": {"experiment": "Metabolic stability in mouse microsomes measured per mg protein", "type": "ADME, Microsome"}, "[27]": {"experiment": "Aqueous solubility of the compound at pH 4 by UV-HPLC method", "type": "physicochemical", "summary_of_the_method": "as §3"}, "Rattus norvegicus [28]": {"tested_on": "Rattus norvegicus", "experiment": "Cardiotoxicity in rat assessed as QT prolongation at 100 mg/kg by electrophysiology method", "type": "toxicity, organism-based", "conditions": "in vivo", "summary_of_the_method": "as §1"}, "[29]": {"experiment": "Oral bioavailability in Wistar rat plasma at 2 mg/kg", "type": "ADME, organism-based"}},
  "note": "pIC50: −log10 of the molar value.",
  "data": [
    {"compound": "O=C(Nc1ccc(F)cc1)N1N=C(c2ccncc2)CC1c1ccc(F)cc1", "note": "(centres undefined)", "values": [
      {"measurement": "half-life", "setting": "[1]", "result": 120, "unit": "h"},
      {"measurement": "fraction unbound", "setting": "[2]", "result": 0.02},
      {"measurement": "fraction unbound", "setting": "[3]", "result": 0.03},
      {"measurement": "Activity", "setting": "Rattus norvegicus [4]", "result": 12, "unit": "mmHg"},
      {"measurement": "pIC50", "setting": "[5]", "result": 7.48},
      {"measurement": "Activity", "setting": "Rattus norvegicus [6]", "result": "Non-Toxic"},
      {"measurement": "Tmax", "setting": "[7]", "result": 0.25, "unit": "h"},
      {"measurement": "Tmax", "setting": "[8]", "result": 6.6, "unit": "h"},
      {"measurement": "Activity", "setting": "Rattus norvegicus [9]", "result": "Toxic"},
      {"measurement": "inhibition in vivo at 100 mg/kg", "setting": "Rattus norvegicus [10]", "result": 62.2, "unit": "%"},
      {"measurement": "CLH", "setting": "[11]", "result": 5.7, "unit": "µL/min"},
      {"measurement": "solubility", "setting": "[12]", "result": 2, "unit": "µg/mL"},
      {"measurement": "Vd", "setting": "[13]", "result": 17, "unit": "L/kg"},
      {"measurement": "pIC50", "setting": "[14]", "result": 6.47},
      {"measurement": "pIC50", "setting": "[15]", "result": 7.54},
      {"measurement": "inhibition", "setting": "Rattus norvegicus [16]", "result": 18, "unit": "%"},
      {"measurement": "Papp A→B at 1 µM", "setting": "MDR1 [17]", "result": 45, "unit": "×10⁻⁶ cm/s"},
      {"measurement": "concentration at 1 h", "setting": "[18]", "result": 4270, "unit": "nM"},
      {"measurement": "pIC50", "setting": "Cytochrome P450 3A4 [19]", "result": 5.74},
      {"measurement": "Activity", "setting": "Rattus norvegicus [20]", "result": "Toxic"},
      {"measurement": "pIC50", "setting": "Cytochrome P450 3A4 [21]", "result": 4.74},
      {"measurement": "concentration at 3 h", "setting": "[22]", "result": 1150, "unit": "nM"},
      {"measurement": "efflux ratio", "setting": "MDR1 [23]", "result": 1},
      {"measurement": "inhibition in vivo at 100 mg/kg", "setting": "Rattus norvegicus [24]", "result": 63.5, "unit": "%"},
      {"measurement": "inhibition in vivo at 100 mg/kg", "setting": "Rattus norvegicus [25]", "result": "> 99", "unit": "%"},
      {"measurement": "microsomal CLint", "setting": "[26]", "result": 37, "unit": "µL/min/mg"},
      {"measurement": "solubility", "setting": "[27]", "result": 33, "unit": "µg/mL"},
      {"measurement": "Activity", "setting": "Rattus norvegicus [28]", "result": "Non-Toxic"},
      {"measurement": "bioavailability", "setting": "[29]", "result": 4, "unit": "%"}
    ]}
  ]
}
